Measured values: ChEMBL document CHEMBL1821725, “Synthesis and biological evaluation of 2',4'- and 3',4'-bridged nucleoside analogues” (Bioorg Med Chem, 2011)
Converted amounts (≈) assume the structure as drawn. The source made the active and inactive calls. The calls are words filed in the database; no cut-off is given here.

Experiments:
[1] = system: Raji; assay: Cytotoxicity against human Raji cells at 10 uM after 72 hrs by MTT assay; type: functional, cell-based
Procedure, shortened: (§1)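 Raji and CCRF-CEM cells incubated with compounds for 72 h. Viability read by MTT reduction to formazan, optical density at 570 nm. Data analysed by one-way ANOVA. IC50 taken as concentration giving 50% growth inhibition. Highest concentration tested 10 μM.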

[2] = system: Escherichia coli; assay: Antibacterial activity against Escherichia coli MG1655 after 24 hrs by micro-broth dilution method; type: functional; conditions: K-12 substr. MG1655, 24 h
Procedure, shortened: (§2)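 CLSI broth microdilution. Compounds serially diluted in cation-adjusted Mueller Hinton broth. Inoculum from fresh overnight MHA plate scrape, adjusted to 1 × 10^7 CFU/ml, 5 μL added per well. Incubated at 37 °C for 24 h. MIC = lowest concentration with no visible growth; median of at least three independent replicates. Highest concentration tested 64 μM.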

[3] = system: CCRF-CEM; assay: Cytotoxicity against human CCRF-CEM cells at 10 uM after 72 hrs by MTT assay; type: functional, cell-based; procedure, shortened: as §1
[4] = system: Staphylococcus aureus; assay: Antibacterial activity against Staphylococcus aureus 8325 after 24 hrs by micro-broth dilution method; type: functional; conditions: NCTC 8325, 24 h; procedure, shortened: as §2
[5] = system: Human immunodeficiency virus 1; assay: Antiviral activity against HIV1 HxB2 infected in human TZM-bl cells assessed as inhibition of virus neutralization after 48 hrs by luciferase assay; type: functional, organism-based; conditions: Human immunodeficiency virus 1, HxB2, TZM-bl
Procedure, shortened: (§3)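 Single-round HIV-1 pseudoviruses made in 293T cells and titrated on TZM-bl cells. Virus giving ~1 × 10^6 RLU incubated 1 h at 37 °C with serially diluted samples. TZM-bl cells then plated at 1 × 10^5 per well for 48 h. Read-out: luciferase in cell lysate. IC50 = 50% neutralization. Highest concentration tested 100 μM.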

[6] = system: Human immunodeficiency virus 1; assay: Antiviral activity against HIV1 SF162 infected in human TZM-bl cells assessed as inhibition of virus neutralization after 48 hrs by luciferase assay; type: functional, organism-based; procedure, shortened: as §3
[7] = system: Raji; assay: Cytotoxicity against human Raji cells after 72 hrs by MTT assay; type: functional, cell-based; procedure, shortened: as §1
[8] = system: CCRF-CEM; assay: Cytotoxicity against human CCRF-CEM cells after 72 hrs by MTT assay; type: functional, cell-based; procedure, shortened: as §1
[9] = system: Staphylococcus aureus; assay: Antibacterial activity against Staphylococcus aureus 8325 at 64 uM after 24 hrs by micro-broth dilution method; type: functional; conditions: NCTC 8325; procedure, shortened: as §2
[10] = system: Escherichia coli; assay: Antibacterial activity against Escherichia coli MG1655 at 64 uM after 24 hrs by micro-broth dilution method; type: functional; conditions: K-12 substr. MG1655; procedure, shortened: as §2
[11] = system: Human immunodeficiency virus 1; assay: Antiviral activity against HIV1 HxB2 infected in human TZM-bl cells assessed as inhibition of virus neutralization at 100 uM after 48 hrs by luciferase assay; type: functional, organism-based; procedure, shortened: as §3
[12] = system: Human immunodeficiency virus 1; assay: Antiviral activity against HIV1 SF162 infected in human TZM-bl cells assessed as inhibition of virus neutralization at 100 uM after 48 hrs by luciferase assay; type: functional, organism-based; procedure, shortened: as §3
[13] = system: Human immunodeficiency virus; assay: Antiviral activity against HIV; type: functional; conditions: Human immunodeficiency virus 1; read-out: ED50 (the source's name)
[14] = Cytotoxicity against human TZM-bl cells at 33 uM after 48 hrs; type: cell-based
[15] = Cytotoxicity against human MT4 cells; type: cell-based
[16] = system: Human immunodeficiency virus 1; assay: Antiviral activity against HIV1 LAI; type: functional, organism-based; conditions: Human immunodeficiency virus 1, LAI
[17] = Human immunodeficiency virus 1, SF162, TZM-bl, 48 h, read-out: IC50

SMILES	IC50 [5]	IC50 [6, 17]	growth inhibition (GI) [1]	growth inhibition (GI) [3]	inhibition [9]	inhibition [10]	further results
Nc1nc(Cl)nc2c1ncn2[C@H]1C[C@H](O)[C@@H](CO)O1 [CLADRIBINE]	–	–	–	–	–	–	IC50 [7]: 9 nM; IC50 [8]: 0.5 nM
OC[C@@]12CO[C@@H]([C@H](n3cnc4c(NCc5ccccc5)nc(Cl)nc43)O1)[C@@H]2OCc1ccccc1	2400 nM	7000 nM	inactive	inactive	inactive	inactive	–
O=C(c1ccccc1)N(C(=O)c1ccccc1)c1nc(N(C(=O)c2ccccc2)C(=O)c2ccccc2)c2ncn([C@@H]3O[C@@]4(CO)CO[C@@H]3[C@@H]4OCc3ccccc3)c2n1	–	–	–	–	inactive	inactive	inhibition [11]: inactive; inhibition [12]: inactive; IC50 [7]: 250 nM; IC50 [8]: 360 nM
Cc1cn([C@H]2C[C@H](N=[N+]=[N-])[C@@H](CO)O2)c(=O)[nH]c1=O [ZIDOVUDINE]	37 nM	78 nM	–	–	–	–	EC50 [13]: 1 nM
Cc1cn([C@@H]2O[C@@]3(CO)COC[C@H]3[C@H]2O)c(=O)[nH]c1=O	–	–	–	–	–	–	CC50 [15]: 0.54 µg/mL (≈ 1.9 µM)
Cc1cn([C@H]2C[C@@H]3COC[C@]3(CO)O2)c(=O)[nH]c1=O	–	–	–	–	–	–	CC50 [15]: 0.54 µg/mL (≈ 2.01 µM)
Cc1cn([C@@H]2C=CC3(CO)C[C@@H]23)c(=O)[nH]c1=O (single isomer, unassigned)	–	–	–	–	–	–	EC50 [16]: 28800 nM
Cc1cn([C@@H]2O[C@@]3(CO)CO[C@H]3[C@H]2O)c(=O)[nH]c1=O	–	–	–	–	–	–	EC50 [13]: 140 nM

Second part, led by results:

IC50 [5]	IC50 [6, 17]	SMILES	growth inhibition (GI) [1]	growth inhibition (GI) [3]	inhibition [9]	inhibition [10]	further results
24900 nM	27900 nM	CN(Cc1ccccc1)c1nc(Cl)nc2c1ncn2[C@@H]1O[C@@]2(CO)CO[C@@H]1[C@@H]2O	inactive	inactive	–	–	MIC [2]: 16 µM (≈ 6.69 µg/mL); MIC [4]: 8 µM (≈ 3.34 µg/mL)
2400 nM	–	C=CCc1nc(/C=C/C)c2ncn([C@@H]3O[C@@]4(CO)CO[C@@H]3[C@@H]4OCc3ccccc3)c2n1	–	–	inactive	inactive	Activity [14]: Toxic; IC50 [7]: 5800 nM; IC50 [8]: 7600 nM; IC50 ([6]; tzm-bl): Not Active
28000 nM	68000 nM	CCCCNc1nc(N)c2ncn([C@@H]3O[C@@]4(CO)CO[C@@H]3[C@@H]4OCc3ccccc3)c2n1	inactive	inactive	inactive	inactive	–
–	60000 nM	CCNc1nc(N)c2ncn([C@@H]3O[C@@]4(CO)CO[C@@H]3[C@@H]4OCc3ccccc3)c2n1	inactive	inactive	inactive	inactive	inhibition [11]: inactive
